Reference: ChEMBL document CHEMBL1153726, “Synthesis and anticancer activity of sclerophytin-inspired hydroisobenzofurans” (Bioorg Med Chem Lett, 2009)
pIC50: −log10 of the molar value.

Columns and labels:
[1] = Antitumor activity against human KB3 cells after 96 hrs by MTT assay; type: functional, cell-based; conditions: KB3, 96 h
Summary of the method: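 Human KB-3 carcinoma cells exposed to increasing compound concentrations; viability read by MTT colorimetric assay after 96 h. Values are means of triplicate assays, expressed relative to untreated controls.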

MDA-MB-231 = assay: Growth inhibition of human MDA-MB-231 cells at 10 uM after 96 hrs by MTT assay; type: functional; parameters: scale not given: the % may be the effect or the level left
UO-31 = assay: Growth inhibition of human UO31 cells at 10 uM after 96 hrs by MTT assay; type: functional; parameters: scale not given: the % may be the effect or the level left
COLO 205 = assay: Growth inhibition of human COLO205 cells at 10 uM after 96 hrs by MTT assay; type: functional; parameters: scale not given: the % may be the effect or the level left
HCT-116 = assay: Growth inhibition of human HCT116 cells at 10 uM after 96 hrs by MTT assay; type: functional; parameters: scale not given: the % may be the effect or the level left
ACHN = assay: Growth inhibition of human ACHN cells at 10 uM after 96 hrs by MTT assay; type: functional; parameters: scale not given: the % may be the effect or the level left
A549 = assay: Growth inhibition of human A549 cells at 10 uM after 96 hrs by MTT assay; type: functional; parameters: scale not given: the % may be the effect or the level left
HCT-15 = assay: Growth inhibition of human HCT15 cells at 10 uM after 96 hrs by MTT assay; type: functional; parameters: scale not given: the % may be the effect or the level left
HCC 2998 = assay: Growth inhibition of human HCC2998 cells at 10 uM after 96 hrs by MTT assay; type: functional; parameters: scale not given: the % may be the effect or the level left
SR = assay: Growth inhibition of human SR cells at 10 uM after 96 hrs by MTT assay; type: functional; parameters: scale not given: the % may be the effect or the level left
HL-60(TB) = assay: Growth inhibition of human HL-60(TB) cells at 10 uM after 96 hrs by MTT assay; type: functional; parameters: scale not given: the % may be the effect or the level left
KM12 = assay: Growth inhibition of human KM12 cells at 10 uM after 96 hrs by MTT assay; type: functional; parameters: scale not given: the % may be the effect or the level left
SK-MEL-2 = assay: Growth inhibition of human SK-MEL-2 cells at 10 uM after 96 hrs by MTT assay; type: functional; parameters: scale not given: the % may be the effect or the level left
IGROV-1 = assay: Growth inhibition of human IGROV1 cells at 10 uM after 96 hrs by MTT assay; type: functional; parameters: scale not given: the % may be the effect or the level left
T47D = assay: Growth inhibition of human T47D cells at 10 uM after 96 hrs by MTT assay; type: functional; parameters: scale not given: the % may be the effect or the level left
SK-MEL-5 = assay: Growth inhibition of human SK-MEL-5 cells at 10 uM after 96 hrs by MTT assay; type: functional; parameters: scale not given: the % may be the effect or the level left
SW-620 = assay: Growth inhibition of human SW620 cells at 10 uM after 96 hrs by MTT assay; type: functional; parameters: scale not given: the % may be the effect or the level left
HT-29 = assay: Growth inhibition of human HT-29 cells at 10 uM after 96 hrs by MTT assay; type: functional; parameters: scale not given: the % may be the effect or the level left
OVCAR-8 = assay: Growth inhibition of human OVCAR8 cells at 10 uM after 96 hrs by MTT assay; type: functional; parameters: scale not given: the % may be the effect or the level left
[2] = Growth inhibition of human RPMI8266 cells at 10 uM after 96 hrs by MTT assay; type: functional; parameters: scale not given: the % may be the effect or the level left
Malme-3M = assay: Growth inhibition of human MALME-3M cells at 10 uM after 96 hrs by MTT assay; type: functional; parameters: scale not given: the % may be the effect or the level left
MOLT-4 = assay: Growth inhibition of human MOLT4 cells at 10 uM after 96 hrs by MTT assay; type: functional; parameters: scale not given: the % may be the effect or the level left
RXF 393 = assay: Growth inhibition of human RXF393 cells at 10 uM after 96 hrs by MTT assay; type: functional; parameters: scale not given: the % may be the effect or the level left
M14 = assay: Growth inhibition of human M14 cells at 10 uM after 96 hrs by MTT assay; type: functional; parameters: scale not given: the % may be the effect or the level left
NCI-H23 = assay: Growth inhibition of human NCI-H23 cells at 10 uM after 96 hrs by MTT assay; type: functional; parameters: scale not given: the % may be the effect or the level left
MCF7 = assay: Growth inhibition of human MCF7 cells at 10 uM after 96 hrs by MTT assay; type: functional; parameters: scale not given: the % may be the effect or the level left
TK-10 = assay: Growth inhibition of human TK10 cells at 10 uM after 96 hrs by MTT assay; type: functional; parameters: scale not given: the % may be the effect or the level left
HOP-62 = assay: Growth inhibition of human HOP62 cells at 10 uM after 96 hrs by MTT assay; type: functional; parameters: scale not given: the % may be the effect or the level left
DU-145 = assay: Growth inhibition of human DU145 cells at 10 uM after 96 hrs by MTT assay; type: functional; parameters: scale not given: the % may be the effect or the level left
SK-MEL-28 = assay: Growth inhibition of human SK-MEL-28 cells at 10 uM after 96 hrs by MTT assay; type: functional; parameters: scale not given: the % may be the effect or the level left
PC-3 = assay: Growth inhibition of human PC3 cells at 10 uM after 96 hrs by MTT assay; type: functional; parameters: scale not given: the % may be the effect or the level left
MDA-MB-435 = assay: Growth inhibition of human MDA-MB-435 cells at 10 uM after 96 hrs by MTT assay; type: functional; parameters: scale not given: the % may be the effect or the level left
K562 = assay: Growth inhibition of human K562 cells at 10 uM after 96 hrs by MTT assay; type: functional; parameters: scale not given: the % may be the effect or the level left
SK-OV-3 = assay: Growth inhibition of human SKOV3 cells at 10 uM after 96 hrs by MTT assay; type: functional; parameters: scale not given: the % may be the effect or the level left
SF-268 = assay: Growth inhibition of human SF268 cells at 10 uM after 96 hrs by MTT assay; type: functional; parameters: scale not given: the % may be the effect or the level left
HOP-92 = assay: Growth inhibition of human HOP92 cells at 10 uM after 96 hrs by MTT assay; type: functional; parameters: scale not given: the % may be the effect or the level left
OVCAR-4 = assay: Growth inhibition of human OVCAR4 cells at 10 uM after 96 hrs by MTT assay; type: functional; parameters: scale not given: the % may be the effect or the level left
OVCAR-5 = assay: Growth inhibition of human OVCAR5 cells at 10 uM after 96 hrs by MTT assay; type: functional; parameters: scale not given: the % may be the effect or the level left
UACC-62 = assay: Growth inhibition of human UACC62 cells at 10 uM after 96 hrs by MTT assay; type: functional; parameters: scale not given: the % may be the effect or the level left
NCI-H226 = assay: Growth inhibition of human NCI-H226 cells at 10 uM after 96 hrs by MTT assay; type: functional; parameters: scale not given: the % may be the effect or the level left
U-251 = assay: Growth inhibition of human U251 cells at 10 uM after 96 hrs by MTT assay; type: functional; parameters: scale not given: the % may be the effect or the level left
SN12C = assay: Growth inhibition of human SN12C cells at 10 uM after 96 hrs by MTT assay; type: functional; parameters: scale not given: the % may be the effect or the level left
SNB-19 = assay: Growth inhibition of human SNB19 cells at 10 uM after 96 hrs by MTT assay; type: functional; parameters: scale not given: the % may be the effect or the level left
NCI/ADR-RES = assay: Growth inhibition of human NCI/ADR-RES cells at 10 uM after 96 hrs by MTT assay; type: functional; parameters: scale not given: the % may be the effect or the level left
OVCAR-3 = assay: Growth inhibition of human OVCAR-3 cells at 10 uM after 96 hrs by MTT assay; type: functional; parameters: scale not given: the % may be the effect or the level left
786-0 = assay: Growth inhibition of human 786-0 cells at 10 uM after 96 hrs by MTT assay; type: functional; parameters: scale not given: the % may be the effect or the level left
NCI-H460 = assay: Growth inhibition of human NCI-H460 cells at 10 uM after 96 hrs by MTT assay; type: functional; parameters: scale not given: the % may be the effect or the level left
UACC-257 = assay: Growth inhibition of human UACC257 cells at 10 uM after 96 hrs by MTT assay; type: functional; parameters: scale not given: the % may be the effect or the level left
MDA-MB-468 = assay: Growth inhibition of human MDA-MB-468 cells at 10 uM after 96 hrs by MTT assay; type: functional; parameters: scale not given: the % may be the effect or the level left
[3] = Growth inhibition of human Hs 578T cells at 10 uM after 96 hrs by MTT assay; type: functional; parameters: scale not given: the % may be the effect or the level left
SF-539 = assay: Growth inhibition of human SF539 cells at 10 uM after 96 hrs by MTT assay; type: functional; parameters: scale not given: the % may be the effect or the level left
NCI-H522 = assay: Growth inhibition of human NCI-H522 cells at 10 uM after 96 hrs by MTT assay; type: functional; parameters: scale not given: the % may be the effect or the level left
A498 = assay: Growth inhibition of human A498 cells at 10 uM after 96 hrs by MTT assay; type: functional; parameters: scale not given: the % may be the effect or the level left
LOX IMVI = assay: Growth inhibition of human LOXIMVI cells at 10 uM after 96 hrs by MTT assay; type: functional; parameters: scale not given: the % may be the effect or the level left
EKVX = assay: Growth inhibition of human EKVX cells at 10 uM after 96 hrs by MTT assay; type: functional; parameters: scale not given: the % may be the effect or the level left
SNB-75 = assay: Growth inhibition of human SNB75 cells at 10 uM after 96 hrs by MTT assay; type: functional; parameters: scale not given: the % may be the effect or the level left
NCI-H322M = assay: Growth inhibition of human NCI-H322M cells at 10 uM after 96 hrs by MTT assay; type: functional; parameters: scale not given: the % may be the effect or the level left
CCRF-CEM = assay: Growth inhibition of human CCRF-CEM cells at 10 uM after 96 hrs by MTT assay; type: functional; parameters: scale not given: the % may be the effect or the level left
BT-549 = assay: Growth inhibition of human BT549 cells at 10 uM after 96 hrs by MTT assay; type: functional; parameters: scale not given: the % may be the effect or the level left

C=C(C)[C@H]1CC=C(C)C2=CO[C@@H](c3ccco3)[C@@H]21
pIC50 [1]: 5.70

C=C(C)[C@H]1CC=C(C)[C@@]2(O)[C@@H]1[C@H](c1ccc(Cl)cc1Cl)O[C@@H]2C(=O)OCC
Activity (MDA-MB-231): 101.68%
Activity (UO-31): 90.72%
Activity (COLO 205): 122.22%
Activity (HCT-116): 84.08%
Activity (ACHN): 109.85%
Activity (A549): 90.16%
Activity (HCT-15): 108.1%
Activity (HCC 2998): 108.86%
Activity (SR): 82.5%
Activity (HL-60(TB)): 100.94%
Activity (KM12): 99.49%
pIC50 [1]: 5.52
Activity (SK-MEL-2): 106.54%
Activity (IGROV-1): 82.34%
Activity (T47D): 94.32%
Activity (SK-MEL-5): 102.55%
Activity (SW-620): 97.1%
Activity (HT-29): 93.83%
Activity (OVCAR-8): 94.44%
Activity [2]: 106.77%
Activity (Malme-3M): 117.74%
Activity (MOLT-4): 98.02%
Activity (RXF 393): 95.61%
Activity (M14): 104.29%
Activity (NCI-H23): 97.89%
Activity (MCF7): 104.98%
Activity (TK-10): 119.56%
Activity (HOP-62): 92.21%
Activity (DU-145): 110.29%
Activity (SK-MEL-28): 113.23%
Activity (PC-3): 99.33%
Activity (MDA-MB-435): 107.24%
Activity (K562): 79.96%
Activity (SK-OV-3): 98.68%
Activity (SF-268): 100.46%
Activity (HOP-92): 94.71%
Activity (OVCAR-4): 93.31%
Activity (OVCAR-5): 103.98%
Activity (UACC-62): 84.48%
Activity (NCI-H226): 97.47%
Activity (U-251): 103.59%
Activity (SN12C): 98.08%
Activity (SNB-19): 87.9%
Activity (NCI/ADR-RES): 101.67%
Activity (OVCAR-3): 112.11%
Activity (786-0): 87.09%
Activity (NCI-H460): 108.8%
Activity (UACC-257): 94.54%
Activity (MDA-MB-468): 94.32%
Activity [3]: 100.26%
Activity (SF-539): 100.6%
Activity (NCI-H522): 82.73%
Activity (A498): 102.47%
Activity (LOX IMVI): 98%
Activity (EKVX): 104.39%
Activity (SNB-75): 82.61%
Activity (NCI-H322M): 113.73%
Activity (CCRF-CEM): 98.31%
Activity (BT-549): 139.44%

C=C(C)[C@H]1CC=C(C)[C@@]2(O)[C@@H]1[C@H](c1ccccc1Br)O[C@@H]2C(=O)OCC
pIC50 [1]: 4.70

C=C(C)[C@H]1CC(=O)C(C)=C2[C@@H](C(=O)OCC)O[C@@H](c3cccc(Br)c3)[C@@H]21
pIC50 [1]: 4.52

C=C(C)[C@H]1CC=C(C)[C@@]2(O)[C@@H]1[C@H](c1ccccc1Br)O[C@@H]2C(=O)OCC1CC1
pIC50 [1]: 4.30
